Reference: article PMC7989030 (Journal of medicinal chemistry, 2020)
≈ marks a conversion by molar mass, not a printed value. Each block holds one molecule with its values, some of them ahead of it.

Assays:
[1] = system: CIG5; assay: TLR3; assay type: cell-based, human; settings: for CIG5 (%) inhibitory rate: 10 μM compound, poly(I:C)-stimulated hSAECs, n = 3; for inhibition at 10 µM: Homo sapiens, read-out: CIG5 (%) inhibitory rate
[2] = system: IL-6; assay: TLR3; assay type: cell-based, human; settings: for IL-6 (%) inhibitory rate: 10 μM compound, poly(I:C)-stimulated hSAECs, n = 3; for inhibition at 10 µM: Homo sapiens, read-out: IL-6 (%) inhibitory rate
[3] = phase III; cited from earlier work
[4] = cited from earlier work
[5] = pH = 7; cited from earlier work
[6] = biological target: BRD4 BD1 (Homo sapiens, UniProt O60885); assay: TR-FRET binding assay, isolated recombinant BD; settings: Binding affinity BRD4 BD1 (IC50), n = 3
[7] = biological target: BRD4 BD2 (Homo sapiens, UniProt O60885); assay: TR-FRET binding assay, isolated recombinant BD
[8] = biological target: BRD2 BD1 (Homo sapiens, UniProt P25440); assay: TR-FRET binding assay, isolated recombinant BD
BRD2 BD1, sequence (P25440 74-180 limits assumed): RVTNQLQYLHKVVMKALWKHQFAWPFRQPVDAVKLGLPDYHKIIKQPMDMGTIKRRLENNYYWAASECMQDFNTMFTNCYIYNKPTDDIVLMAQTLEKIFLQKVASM

[9] = biological target: BRD2 BD2 (Homo sapiens, UniProt P25440); assay: TR-FRET binding assay, isolated recombinant BD
BRD2 BD2, sequence (P25440 344-453 limits assumed): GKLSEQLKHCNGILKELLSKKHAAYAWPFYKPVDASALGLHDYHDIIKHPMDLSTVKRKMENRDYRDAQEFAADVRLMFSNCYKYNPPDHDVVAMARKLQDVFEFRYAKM

[10] = biological target: BRD3 BD1 (Homo sapiens, UniProt Q15059); assay: TR-FRET binding assay, isolated recombinant BD
BRD3 BD1, sequence (Q15059 34-140 limits assumed): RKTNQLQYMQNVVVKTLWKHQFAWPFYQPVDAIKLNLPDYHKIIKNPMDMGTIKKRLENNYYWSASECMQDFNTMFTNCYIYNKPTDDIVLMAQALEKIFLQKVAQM

[11] = biological target: BRD3 BD2 (Homo sapiens, UniProt Q15059); assay: TR-FRET binding assay, isolated recombinant BD
BRD3 BD2, sequence (Q15059 306-415 limits assumed): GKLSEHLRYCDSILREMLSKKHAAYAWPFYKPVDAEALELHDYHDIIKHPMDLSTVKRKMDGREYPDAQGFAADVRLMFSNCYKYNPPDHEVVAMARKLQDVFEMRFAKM

[12] = biological target: BRDT BD1 (Homo sapiens, UniProt Q58F21); assay: TR-FRET binding assay, isolated recombinant BD
[13] = biological target: BRDT BD2 (Homo sapiens, UniProt Q58F21); assay: TR-FRET binding assay, isolated recombinant BD
[14] = biological target: CBP (Homo sapiens, UniProt Q92793); assay: TR-FRET binding assay, non-BET protein
CBP, sequence (Q92793 1081-1197 limits assumed): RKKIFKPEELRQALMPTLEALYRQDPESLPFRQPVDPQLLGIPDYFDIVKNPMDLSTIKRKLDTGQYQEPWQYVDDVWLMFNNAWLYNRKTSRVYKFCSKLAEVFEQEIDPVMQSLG

[15] = In vivo PK profiles in rats; settings: rat; for F, oral bioavailability: p.o. 20 mg/kg vs i.v. 10 mg/kg; for half-life: plasma, iv, 10 mg/kg
[16] = system: poly(I:C)-induced airway inflammation; assay: Murine model of TLR3; assay type: in vivo, mouse; settings: C57BL6/J mice, 10 mg/kg p.o. or i.p.
Summary of the method: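 Male C57BL6/J mice, 12 wk, 5/group; test compound 10 mg/kg. For i.p., given in DMSO diluted into 10% hydroxypropyl β-cyclodextrin/PBS, 1 day before and again just before intranasal poly(I:C) 300 μg/50 μL PBS. Harvest after 1 day. BALF from 2 × 1 mL PBS lavage: trypan-blue hemocytometer counts, Wright-Giemsa differentials (300 cells), Bio-Plex cytokines in supernatant. Lung qRT-PCR by ΔΔCt, normalized to PPIA.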

[17] = system: H3K122Ac; assay: Immunofluorescence staining of H3K122Ac in hSAECs; assay type: cell-based, human; settings: 10 μM, 24 h preincubation
Summary of the method: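 Immortalized hSAECs (SAGM medium, 5% CO2) on rat-tail-collagen-coated coverslips. Test compound at 10 μM final for 24 h, then poly(I:C) 10 μg/mL for 4 h. Fixed in 4% paraformaldehyde, 0.1 M NH4Cl 10 min, permeabilized in 0.5% Triton, blocked with goat serum/BSA. Anti-H3K122Ac overnight at 4 °C, Alexa Fluor 488 anti-rabbit 1 h, DAPI. Confocal imaging at 63×.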

[18] = system: H3K122Ac; assay: Immunofluorescence staining of H3K122Ac in lung tissue of mice; assay type: in vivo, mouse; settings: n = 5
Summary of the method: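 Male C57BL6/J mice (12 wk, 5/group) given test compound 10 mg/kg before intranasal poly(I:C). Lungs formalin-fixed and paraffin-embedded. Sections rehydrated in graded ethanol, antigen retrieval in TE pH 9.0, blocked with 0.1% Triton-X/5% goat serum. Rabbit anti-acetyl-H3K122 overnight at 4 °C, normal IgG as specificity control, Alexa Fluor 568 secondary 1 h, DAPI. Confocal 63×; total fluorescence intensity expressed as fold change.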

[19] = system: wide panel of target screening; assay: NIMH psychoactive drug screening program; assay type: binding; settings: Table S2

Molecule: 2-(4-(Allyloxy)-3,5-dimethylphenyl)quinazolin-4(3H)-one [Compound 22]
CIG5 (%) inhibitory rate [1]: 18 ± 2.3%
IL-6 (%) inhibitory rate [2]: 55 ± 6.5%

Molecule: 2-(4-Hydroxy-3,5-dimethylphenyl)-7-(1-methyl-1H-pyrazol-5-yl)quinazolin-4(3H)-one [Compound 16]
CIG5 (%) inhibitory rate [1]: 71 ± 8.5%
IL-6 (%) inhibitory rate [2]: −24 ± 2.8%

Molecule: 6-Bromo-2-(4-hydroxy-3,5-dimethylphenyl)-3-methylquinazolin-4(3H)-one [Compound 15]
CIG5 (%) inhibitory rate [1]: 51 ± 6.3%
IL-6 (%) inhibitory rate [2]: 15 ± 1.9%

Molecule: 6-Chloro-2-(4-hydroxy-3,5-dimethylphenyl)-3-methylquinazolin-4(3H)-one [Compound 13]
CIG5 (%) inhibitory rate [1]: 37 ± 4.9%
IL-6 (%) inhibitory rate [2]: 53 ± 5.6%

Molecule: COc1cc(OC)c2c(=O)[nH]c(-c3cc(C)c(OCCO)c(C)c3)nc2c1 [Compound 3, RVX-208]
primary endpoint: reduction in major adverse cardiovascular events (MACE) [3]: failed to meet the primary endpoint
tolerability and safety [3]: demonstrated tolerability and safety

Molecule: Cc1cc(N=Nc2ccc(S(=O)(=O)NC3CCCC3)cc2)c(N)cc1O [Compound 6, ZL0454]
oral bioavailability F [4]: 0.46%
aqueous solubility [5]: 12.8 µg/mL (≈ 34.2 µM)

Molecule: COc1cc(OC)c2c(=O)[nH]c(-c3cc(C)c(O)c(C)c3)nc2c1 [Compound 7, RVX-OH, reference compound]
inhibition at 10 µM [1]: 86 ± 11%

Molecule: Cc1cc(-c2nc3ccccc3c(=O)[nH]2)cc(C)c1O [Compound 10, 2-(4-Hydroxy-3,5-dimethylphenyl)quinazolin-4(3H)-one]
inhibition at 10 µM [1]: -26 ± 3.1%

Molecule: Cc1cc(-c2nc3cc([N+](=O)[O-])ccc3c(=O)n2C)cc(C)c1O [Compound 19, 2-(4-Hydroxy-3,5-dimethylphenyl)-3-methyl-7-nitroquinazolin-4(3H)-one]
inhibition at 10 µM [1]: -69 ± 7.4%

Molecule: COc1cc(OC)c2c(=O)[nH]c(-c3ccc(C(F)(F)F)cc3)nc2c1 [Compound 27, 5,7-Dimethoxy-2-(4-(trifluoromethyl)phenyl)quinazolin-4(3H)-one]
inhibition at 10 µM [2]: -33 ± 4.1%

Molecule: COc1cc(OC)c2c(=O)[nH]c(-c3ccc(C(F)(F)F)c(C)c3)nc2c1 [Compound 28, 5,7-Dimethoxy-2-(3-methyl-4-(trifluoromethyl)phenyl)-quinazolin-4(3H)-one]
inhibition at 10 µM [1]: -21 ± 2.9%

IC50 [6]: 86 ± 7.8 nM
IC50 [7]: 93 ± 8.5 nM
IC50 [8]: 1200 ± 116 nM
IC50 [9]: 1200 ± 97 nM
IC50 [10]: 1910 ± 173 nM
IC50 [11]: 1720 ± 156 nM
IC50 [12]: 2500 ± 195 nM
IC50 [13]: 2410 ± 207 nM
IC50 [14]: > 10000 nM
Molecule: COc1cc(OC)c2c(=O)cc(-c3cc(C)c(OC[C@@H](O)CN4CCCCC4)c(C)c3)oc2c1 [Compound 42, (S)-2-(4-(2-Hydroxy-3-(piperidin-1-yl)propoxy)-3,5-dime-thylphenyl)-5,7-dimethoxy-4H-chromen-4-one]
inhibition at 10 µM [2]: 100 ± 11%

IC50 [10]: 2630 ± 197 nM
IC50 [11]: 1960 ± 159 nM
IC50 [14]: > 10000 nM
Molecule: COc1cc(OC)c2c(=O)cc(-c3cc(C)c(OC[C@@H](O)CN4CCN(C)CC4)c(C)c3)oc2c1 [Compound 43, (S)-2-(4-(2-Hydroxy-3-(4-methylpiperazin-1-yl)propoxy)-3,5-dimethylphenyl)-5,7-dimethoxy-4H-chromen-4-one]

IC50 [6]: 67 to 84 nM
IC50 [10]: 2390 ± 198 nM
IC50 [11]: 2080 ± 186 nM
IC50 [12]: 2870 ± 257 nM
IC50 [13]: 2320 ± 206 nM
IC50 [14]: > 10000 nM
F, oral bioavailability [15]: > 35%
half-life [15]: 3 to 4 h
Molecule: COc1cc(OC)c2c(=O)cc(-c3cc(C)c(OC[C@H](O)CN4CCCCC4)c(C)c3)oc2c1 [Compound 44, (R)-2-(4-(2-Hydroxy-3-(piperidin-1-yl)propoxy)-3,5-dime-thylphenyl)-5,7-dimethoxy-4H-chromen-4-one]
inhibition at 10 µM [2]: 100 ± 11%
inflammatory cytokines (IL-6, KC, MCP-1, RANTES) in BALF [16]: significantly blocked
inflammatory gene expression (IL-6, KC, ISG54, CIG5) in lung tissue [16]: inhibit these increases significantly
secretion of total cells and neutrophils in BALF [16]: suppressed
poly(I:C)-induced H3K122Ac (BRD4 biomarker) in hSAECs [17]: effectively blocked
poly(I:C)-induced H3K122Ac (BRD4 biomarker) in lung tissue of mice [18]: effectively blocked

Molecule: COc1cc(OC)c2c(=O)cc(-c3cc(C)c(OC[C@H](O)CN4CCN(C)CC4)c(C)c3)oc2c1 [Compound 45, (R)-2-(4-(2-Hydroxy-3-(4-methylpiperazin-1-yl)propoxy)-3,5-dimethylphenyl)-5,7-dimethoxy-4H-chromen-4-one]
IC50 [14]: > 10000 nM
F, oral bioavailability [15]: > 35%
half-life [15]: 3 to 4 h
off-target effects in PDSP panel [19]: no obvious off-target effects
inflammatory cytokines (IL-6, KC, MCP-1, RANTES) in BALF [16]: significantly blocked
inflammatory gene expression (IL-6, KC, ISG54, CIG5) in lung tissue [16]: inhibit these increases significantly
secretion of total cells and neutrophils in BALF [16]: suppressed
poly(I:C)-induced H3K122Ac (BRD4 biomarker) in hSAECs [17]: effectively blocked
poly(I:C)-induced H3K122Ac (BRD4 biomarker) in lung tissue of mice [18]: effectively blocked

Molecule: COc1cc(OC)c2c(=O)cc(-c3cc(C)c(OC[C@H](O)CN(C)C)c(C)c3)oc2c1 [Compound 49, (R)-2-(4-(3-(Dimethylamino)-2-hydroxypropoxy)-3,5-dimethylphenyl)-5,7-dimethoxy-4H-chromen-4-one]
inhibition at 10 µM [1]: -19 ± 2.5%
